# Most compounds without a hit are left out; they make up all but 5.7% or so of the library.
# Beta cell apopt: inhibitors of cytokine-induced beta cell apoptosis, primary screen, luminescence | INS-1E cytokine-induced death, ATP luminescence, 48 h; percent of positive-control rescue, neutral wells zero | protection from apoptosis, % (test concentration not listed) | 300,000 tested, 0.8% active;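 active means Every replicate reaches about 75%, or at least half do and their mean reaches it too, limit read from the data; inconclusive means At least half of replicates reach the limit but their mean does not; inactive means Under half of replicates reach the limit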;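 further: 0% = cytokine-treated negative control wells and 100% = positive control rescue; higher means more ATP so stronger rescue from cytokine killing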
# CSC inhib: cancer stem cell viability inhibitors, primary screen, luminescence. cancer stem cell-like cells viability. inhibition, % at 7.5 µM. 300,000 tested, 1.1% active. AID 2717, 2010; in the data active means inhibition above about 75%; inconclusive means no clear call, values can overlap the other calls; tested in HMLE shEcad cells
# T cruzi inh: inhibitors of intracellular T. cruzi growth, primary screen, luminescence, NIH3T3 host cells; inhibition, % (no concentration beside the values); AID 1885, 2009; T. cruzi beta-gal in NIH3T3, 90 h; 300,000 tested, 1.4% active;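 active means mean inhibition across valid replicates above about 55%, limit read from the data; inconclusive means mean below that limit but half or more replicates reach it; inactive means mean below it, under half of replicates reach it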;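 further: signal also drops with host cell toxicity which is not excluded here; 0% = plate median of DMSO wells and 100% = zero luminescence signal; higher percent means less beta-gal luminescence so fewer parasites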
#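 Assay system: NIH/3T3 host cells with β-galactosidase reporter T. cruzi; input: 5,000 host fibroblasts per well; compound: single 50 nL compound addition per well in DMSO; timing: ≥90 h infection period, 3 h prior cell attachment; measured by: GalScreen β-gal luminescence, detergent lysis, 60 min; evaluation: percent inhibition of parasite-derived β-gal signal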
# Calb FLC: C. albicans growth inhibition with fluconazole, primary screen, CaCi-2 strain, Alamar Blue fluorescence. 300,000 tested, 0.57% active. C. albicans CaCi-2 (fluconazole-resistant clinical isolate) + fluconazole, 48 h. growth inhibition, % (no concentration beside the values);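 active means growth inhibition above about 58% in most replicates, limit read from the data, passing the limit was not always enough; inconclusive means exactly half the replicates above a set limit; inactive means most replicates below a set limit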;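 further: all wells also contain fluconazole at 8 µg/ml as a sub-toxic cotreatment; 0% = median of DMSO wells and 100% = median of geldanamycin control wells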
# Mdm2-MdmX inh: inhibitors of human Mdm2-MdmX association, primary screen, cell-based, luminescence, split luciferase, SaOS-2, uHTS; Protein Mdm4 (Homo sapiens) + E3 ubiquitin-protein ligase Mdm2 (Homo sapiens), …; SaOS-2 split-luciferase Mdm2/MdmX complementation; inhibition, % at 8 µM; 330,000 tested, 3% active;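 active means inhibition of at least 50% at 8 µM in the primary screen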
# Target sequence (O15151 whole entry, looked up): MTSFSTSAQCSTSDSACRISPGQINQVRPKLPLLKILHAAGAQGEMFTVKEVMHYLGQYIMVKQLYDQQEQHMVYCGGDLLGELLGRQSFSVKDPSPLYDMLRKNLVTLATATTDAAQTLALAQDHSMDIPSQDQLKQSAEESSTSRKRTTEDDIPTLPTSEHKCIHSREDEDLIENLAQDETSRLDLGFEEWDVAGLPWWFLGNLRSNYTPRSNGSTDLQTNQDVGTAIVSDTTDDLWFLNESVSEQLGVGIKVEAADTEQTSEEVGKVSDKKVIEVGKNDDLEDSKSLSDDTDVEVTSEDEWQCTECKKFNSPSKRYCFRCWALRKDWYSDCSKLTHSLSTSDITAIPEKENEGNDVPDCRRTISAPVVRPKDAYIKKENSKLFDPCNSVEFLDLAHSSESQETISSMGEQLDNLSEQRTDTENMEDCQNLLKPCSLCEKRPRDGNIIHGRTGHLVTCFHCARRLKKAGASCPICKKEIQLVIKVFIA
# Target sequence (Q00987 whole entry, looked up): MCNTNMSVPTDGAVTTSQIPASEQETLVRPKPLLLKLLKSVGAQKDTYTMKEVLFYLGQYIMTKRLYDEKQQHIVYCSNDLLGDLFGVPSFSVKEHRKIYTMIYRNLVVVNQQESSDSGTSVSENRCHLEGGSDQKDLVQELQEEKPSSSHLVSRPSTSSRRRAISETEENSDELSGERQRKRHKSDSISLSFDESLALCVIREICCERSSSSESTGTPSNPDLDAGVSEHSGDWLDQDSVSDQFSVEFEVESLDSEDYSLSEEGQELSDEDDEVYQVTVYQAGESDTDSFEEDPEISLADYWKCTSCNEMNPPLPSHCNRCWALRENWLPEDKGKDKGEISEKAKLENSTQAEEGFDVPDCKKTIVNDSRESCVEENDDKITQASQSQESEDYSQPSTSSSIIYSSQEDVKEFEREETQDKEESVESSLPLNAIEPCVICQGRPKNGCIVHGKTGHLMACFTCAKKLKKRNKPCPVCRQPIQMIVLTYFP
# SKKanGAS inh: S. pyogenes SKKanGAS growth inhibitors in kanamycin, primary screen, streptokinase expression inhibitor project, SKKanGAS strain, BacTiter-Glo luminescence. 300,000 tested, 1.3% active. inhibition, % at 7.5 µM. 6 h;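 active means mean replicate score, as percent of positive control median, at least 50; inconclusive means mean below 50 but one replicate at or above 50; inactive means mean and every replicate below 50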;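 further: strain carries kanamycin resistance gene driven by streptokinase promoter and grows in 40 µg/ml kanamycin; loss of luminescence reflects streptokinase promoter inhibition or plain growth inhibition; 0% = median of DMSO wells and 100% = positive control at its reference dose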
# * marks the source's active call; other numbers are inactive results; ? = inconclusive; · = no result shown.
SMILES,Beta cell apopt,CSC inhib,T cruzi inh,Calb FLC,Mdm2-MdmX inh,SKKanGAS inh
CN(CC(=O)Nc1ccc(S(=O)(=O)N2CCCC2)cc1)Cc1ccc(Cl)cc1,-5,9,57*,1,-14,6
O=C(c1cc([N+](=O)[O-])cc([N+](=O)[O-])c1)N1CCN(Cc2ccc3c(c2)OCO3)CC1,3,1,66*,-4,-17,-1
Cc1cccc(NS(=O)(=O)c2cccc(C(=O)N3CCCC(C(F)(F)F)C3)c2)c1 (stereo unspecified),-9,1,27,-10,-13,-14
CCOC(=O)/C=C1\NC(C)(C)Cc2cc(OC)c(OC)cc21,-2,·,0,2,10,-8
O=S(=O)(c1ccc(F)cc1)N1CCN(C(=S)NC2CC2)CC1,5,-18,·,·,·,·
CCC(C)NC(=O)CSc1ccc(S(=O)(=O)N(C)C2CCCCC2)cn1 (stereo unspecified),9,-8,·,·,29,·
CN(C)CCN(CC1CCCN(Cc2ccccc2F)C1)C(=O)c1ccc(F)cc1 (stereo unspecified),0,-4,10,-4,15,-3
Cc1cccc(-c2oc3ccccc3c2-c2ccc3c(c2)OCO3)c1,7,4,0,-6,·,52*
CC(C)Sc1cc(N2CCOCC2)nc(-c2ccccc2)n1,-6,24,25,-15,-8,-4
COc1cc(F)c(C2=CC(=O)C[C@H](c3ccc(Cl)cc3)C2)cc1F,2,78*,·,·,13,·
CCCCn1c(N)c(N(C)C(=O)c2cn(-c3ccccc3)nc2-c2ccccc2)c(=O)[nH]c1=O,6,·,·,·,19,·
COc1ccc(C(C[N+](=O)[O-])C2(c3ccc(OC)c(OC)c3)C(=O)c3ccccc3C2=O)cc1 (stereo unspecified),-2,89*,9,-6,·,22
CCCC1(c2ccccc2)NC(=O)N(CC(=O)Nc2cc(C)ccc2OC)C1=O (stereo unspecified),93*,-19,16,1,-38,0
C=CCn1c(SCN2C(=O)c3ccccc3C2=O)nc2ccc(Cl)cc2c1=O,98*,3,-25,2,23,-2
CN(C)CCCO[C@@H]1[C@H]2OC(C)(C)O[C@H]2O[C@@H]1[C@H](O)CO,-1,-4,·,·,7,·
CCOc1c(C)cnc2c1c(=O)n(Cc1ccccc1F)c(=O)n2C,8,3,-5,7,-2,9
O=C(COc1ccccc1)N=C1SC2CS(=O)(=O)CC2N1c1ccc(F)cc1F (stereo unspecified),5,2,-20,10,3,0
Nc1cccc2c1C(=O)N(CCOc1ccc(F)cc1)C2=O,-1,3,2,1,-104,-6
COC(=O)N/N=C/c1ccc(-c2cc(Cl)ccc2Cl)o1,-3,-9,2,-3,-16,14
Cc1ccn2c(=O)nc(SCC(=O)N3N=C(c4cccs4)CC3c3ccc(F)cc3)nc2c1 (stereo unspecified),7,-4,59*,3,23,20
Cc1cccc[n+]1CC(=O)/C=C1\N(C)c2ccccc2C1(C)C,14,31,10,-1,-1,1
O=C(NC(c1ccc(Cl)cc1)c1cc(Cl)c2cccnc2c1O)c1cccnc1 (stereo unspecified),96*,113*,58*,84*,·,113*
NC(N)=N/N=C/c1cccc(Cl)c1Cl,12,1,55*,-4,20,19
COc1cc(CNCCc2ccccc2F)ccc1OCC(=O)N1CCCCC1,-1,21,62*,-30,14,2
C#CCOCCOCCOCCNc1nc(N2CCN(C(=O)CCCCCCCCCCNC(=O)[C@H]([C@@H](C)CC)n3cc(CCCCN=C(N)N)nn3)CC2)nc(N2CCN(C(=O)CCCCCCCCCCNC(=O)[C@H](CCCN=C(N)N)n3cc(C[C@@H](C)CC)nn3)CC2)n1,98*,88*,·,·,-23,·
SMILES,Beta cell apopt,CSC inhib,T cruzi inh,Calb FLC,Mdm2-MdmX inh,SKKanGAS inh
Cc1ccc(CNC(=O)CC(C)S(=O)(=O)c2ccc3c(c2)NC(=O)CS3)o1 (stereo unspecified),10,-4,-34,1,21,1
Cc1cc(Br)ccc1OCC(=O)NNC(=O)Cc1ccccc1,0,11,-5,-1,14,-1
CCCCC(O)(c1ccc(F)cc1)C(CN1CCOCC1)c1ccc(Cl)cc1 (stereo unspecified),2,21,11,5,46,7
O=C(NC12CC3CC(CC(C3)C1)C2)c1ccc(-c2ccccc2Cl)o1,16,125*,?,6,-104,39
O=C(c1cnn2c1NC(c1ccc(Br)cc1)CC2C(F)(F)F)N1CCN2CCCC2C1 (stereo unspecified),6,80*,29,18,15,7
CC(C)N=c1scc(-c2ccco2)n1/N=C/c1ccc(O)c(O)c1,11,99*,·,·,6,·
COc1ccc2c(c1)CCCC21NC(=O)N(CC(=O)N2CC(C)OC(C)C2)C1=O (stereo unspecified),-5,2,·,·,-21,·
COc1cccc(NC(=O)COC(=O)c2c(C)nn(-c3ccccc3)c2C)c1,2,·,·,·,13,·
CC(C)CCn1c(SCC(=O)Nc2ccccc2C(F)(F)F)nc2nccnc2c1=O,-6,3,8,4,-3,1
O=c1oc2ccccc2cc1-c1nc2c(s1)CCc1ccccc1-2,-11,-5,-13,5,-32,-10
CCCCN1C(N)=NC[C@@H]1Cc1ccc(O)cc1,-22,-5,-18,9,26,-3
CC1C(=O)C(C)C(c2ccc(Br)cc2)NC1c1ccc(Br)cc1 (stereo unspecified),8,49,68*,13,34,13
Cc1ccc(NS(=O)(=O)c2ccc3c(c2)CCN3C(=O)CCC(=O)O)cc1Cl,-10,-2,2,2,28,-1
NC(=S)N/N=C/c1ccc(-c2ccc(Cl)c(Cl)c2)o1,-6,11,60*,1,-14,-18
CCOc1cc(CNc2cccc3ccccc23)cc(Br)c1OCC(=O)NC(C)(C)C,9,25,55*,2,23,5
CC1CCc2c(sc3nc(C4CC4)nc(N4CCN(C(=O)c5ccco5)CC4)c23)C1 (stereo unspecified),98*,37,34,-7,15,58*
NC(=S)N/N=C/c1c(O)c(Br)cc2oc3c(c12)CCCC3,82*,39,18,31,47,87*
CCCCCCOC(=O)/C=C/c1c(C)[nH]c(=O)[nH]c1=O,-13,34,41,0,47,86*
Fc1ccccc1Nc1nc(-c2ccncc2)nc2ccccc12,-5,10,55*,-4,20,1
CC(=O)N(Cc1cccnc1)c1cccc(-c2nc3ccccc3s2)c1,-1,26,59*,19,-22,-2
